# Calls of active or inactive are those of the source. No cut-off for these calls is given here.
# Assays:
# Salmonella typhimurium = test: Antimicrobial activity against Salmonella Typhimurium NCIM 2501 at 500 ug/disk after 24 hrs by disk diffusion method; type: functional, Salmonella enterica subsp. enterica serovar Typhimurium
# Outline: (§1)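 Disc diffusion. 100 µl of bacterial suspension at 10⁸ CFU/ml was spread on Mueller–Hinton agar. Discs loaded with test compound dissolved in DMSO were placed on the lawn, with a DMSO-only disc as negative control. Plates were incubated at 37 °C for 24 h, and the inhibition zone diameter was measured.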
# Aspergillus flavus [1] = test: Antimicrobial activity against Aspergillus flavus NCIM 902 after 72 hrs by serial dilution method; type: functional; settings: NCIM 535, 72 h, in the assay text read “NCIM 535” for “NCIM 902”
# Outline: (§2)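 MIC by broth dilution in Sabouraud's dextrose broth, only for fungi sensitive in disc diffusion. Two-fold serial dilutions of compounds are made in 1 ml broth per tube, range 3.9 to 1000. Inoculated tubes are incubated at 27 °C for 72 h.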
# Klebsiella aerogenes [2] = test: Antimicrobial activity against Klebsiella aerogenes NCIM 2239 at 1000 ug/disk after 24 hrs by disk diffusion method; type: functional; settings: NCIM 2239, 24 h, read-out: DIZ
# Outline: (§3)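 Disc diffusion on Mueller–Hinton agar. 100 µl of bacterial suspension at 10⁸ CFU/ml is spread on the plate. Discs carry test compounds at two loadings, dissolved in DMSO; DMSO alone serves as negative control. Ofloxacin disc is the positive reference. Plates are incubated at 37 °C for 24 h, and the inhibition zone diameter is measured.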
# Bacillus subtilis [3] = test: Antimicrobial activity against Bacillus subtilis NCIM 2063 at 1000 ug/disk after 24 hrs by disk diffusion method; type: functional; settings: NCIM 2063, 24 h, read-out: DIZ; outline: as §3
# Proteus vulgaris [4] = test: Antimicrobial activity against Proteus vulgaris NCIM 2027 at 500 ug/disk after 24 hrs by disk diffusion method; type: functional; outline: as §3
# Aliivibrio fischeri [5] = test: Antimicrobial activity against Vibrio fischeri NCIM 2154 at 1000 ug/disk after 24 hrs by disk diffusion method; type: functional; settings: NCIM 2154, 24 h, read-out: DIZ; outline: as §1
# Penicillium chrysogenum = test: Antimicrobial activity against Penicillium chrysogenum NCIM 707 at 500 ug/disk after 72 hrs by disk diffusion method; type: functional
# Outline: (§4)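 Disc diffusion on Sabouraud's dextrose agar. 100 µl of fungal suspension at 10⁶ CFU/ml is spread on the plate. Discs carry test compounds at two loadings in DMSO; DMSO alone is the negative control. Clotrimazole disc is the positive reference. Plates are incubated at 27 °C for 72 h, and the zone of inhibition diameter is measured.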
# Aspergillus fumigatus [6] = test: Antimicrobial activity against Aspergillus fumigatus NCIM 902 at 1000 ug/disk after 72 hrs by disk diffusion method; type: functional; outline: as §4
# Bacillus cereus [7] = test: Antimicrobial activity against Bacillus cereus NCIM 2155 at 1000 ug/disk after 24 hrs by disk diffusion method; type: functional; outline: as §3
# Pseudomonas aeruginosa [8] = test: Antimicrobial activity against Pseudomonas aeruginosa NCIM 2200 at 500 ug/disk after 24 hrs by disk diffusion method; type: functional; outline: as §1
# Aliivibrio fischeri [9] = test: Antimicrobial activity against Vibrio fischeri NCIM 2154 at 500 ug/disk after 24 hrs by disk diffusion method; type: functional; outline: as §1
# [10] = test system: Rhodococcus corynebacterioides; test: Antimicrobial activity against Corynebacterium rubrum NCIM 2252 at 500 ug/disk after 24 hrs by disk diffusion method; type: functional; settings: Rhodococcoides corynebacterioides; outline: as §3
# Trichoderma viride [11] = test: Antimicrobial activity against Trichoderma viride NCIM 1195 at 1000 ug/disk after 72 hrs by disk diffusion method; type: functional; settings: NCIM 1195, 72 h, read-out: DIZ
# Outline: (§5)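 Fungal disc diffusion. 100 µl of suspension at 10⁶ CFU/ml was spread on Sabouraud's dextrose agar. Discs carrying test compound in DMSO were applied, with a DMSO-only disc as negative control. Plates were incubated at 27 °C for 72 h, and the zone of inhibition diameter was measured.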
# Aspergillus parasiticus [12] = test: Antimicrobial activity against Aspergillus parasiticus NCIM 904 at 1000 ug/disk after 72 hrs by disk diffusion method; type: functional; settings: NCIM 904, 72 h, read-out: DIZ; outline: as §4
# Rhodotorula mucilaginosa [13] = test: Antimicrobial activity against Rhodotorula rubra NCIM 3174 at 1000 ug/disk after 72 hrs by disk diffusion method; type: functional; settings: NCIM 3174, 72 h, read-out: DIZ; outline: as §5
# Staphylococcus = test: Antimicrobial activity against Staphylococcus albus NCIM 2178 at 500 ug/disk after 24 hrs by disk diffusion method; type: functional; outline: as §1
# Trichoderma viride [14] = test: Antimicrobial activity against Trichoderma viride NCIM 1195 at 500 ug/disk after 72 hrs by disk diffusion method; type: functional; settings: NCIM 1195, 72 h, read-out: DIZ; outline: as §5
# Bacillus subtilis [15] = test: Antimicrobial activity against Bacillus subtilis NCIM 2063 after 24 hrs by serial dilution method; type: functional; settings: NCIM 2063, 24 h
# Outline: (§6)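 Broth dilution MIC in nutrient broth, run only for organisms found sensitive in disc diffusion. Compounds are two-fold serially diluted in 1 ml sterile broth per tube, spanning 3.9 to 1000. Inoculated tubes are incubated at 37 °C for 24 h.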
# Lipomyces lipofer = test: Antimicrobial activity against Lipomyces lipofer NCIM 3252 at 500 ug/disk after 72 hrs by disk diffusion method; type: functional; outline: as §4
# Trichoderma viride [16] = test: Antimicrobial activity against Trichoderma viride NCIM 1195 after 72 hrs by serial dilution method; type: functional; settings: NCIM 1195, 72 h
# Outline: (§7)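 MIC by broth dilution in Sabouraud's dextrose broth, run only on fungi found sensitive in the disc assay. Twofold serial dilutions were made in 1 ml broth per tube, covering 3.9 to 1000. Inoculated tubes were incubated at 27 °C for 72 h.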
# Escherichia coli [17] = test: Antimicrobial activity against Escherichia coli NCIM 2065 at 500 ug/disk after 24 hrs by disk diffusion method; type: functional; outline: as §3
# [18] = test system: Rhodococcus corynebacterioides; test: Antimicrobial activity against Corynebacterium rubrum NCIM 2252 at 1000 ug/disk after 24 hrs by disk diffusion method; type: functional; settings: Rhodococcoides corynebacterioides; outline: as §3
# Aspergillus parasiticus [19] = test: Antimicrobial activity against Aspergillus parasiticus NCIM 904 after 72 hrs by serial dilution method; type: functional; settings: NCIM 904, 72 h; outline: as §2
# Pseudomonas aeruginosa [20] = test: Antimicrobial activity against Pseudomonas aeruginosa NCIM 2200 at 1000 ug/disk after 24 hrs by disk diffusion method; type: functional; outline: as §3
# Klebsiella aerogenes [21] = test: Antimicrobial activity against Klebsiella aerogenes NCIM 2239 at 500 ug/disk after 24 hrs by disk diffusion method; type: functional; outline: as §3
# Bacillus cereus [22] = test: Antimicrobial activity against Bacillus cereus NCIM 2155 at 500 ug/disk after 24 hrs by disk diffusion method; type: functional; outline: as §3
# Proteus vulgaris [23] = test: Antimicrobial activity against Proteus vulgaris NCIM 2027 at 1000 ug/disk after 24 hrs by disk diffusion method; type: functional; outline: as §3
# Rhodotorula mucilaginosa [24] = test: Antimicrobial activity against Rhodotorula rubra NCIM 3174 after 72 hrs by serial dilution method; type: functional; settings: NCIM 3174, 72 h; outline: as §7
# Rhodotorula mucilaginosa [25] = test: Antimicrobial activity against Rhodotorula rubra NCIM 3174 at 500 ug/disk after 72 hrs by disk diffusion method; type: functional; settings: NCIM 3174, 72 h, read-out: DIZ; outline: as §5
# Escherichia coli [26] = test: Antimicrobial activity against Escherichia coli NCIM 2065 after 24 hrs by serial dilution method; type: functional; settings: NCIM 2065, 24 h; outline: as §6
# Aspergillus fumigatus [27] = test: Antimicrobial activity against Aspergillus fumigatus NCIM 902 at 500 ug/disk after 72 hrs by disk diffusion method; type: functional; outline: as §4
# Aspergillus flavus [28] = test: Antimicrobial activity against Aspergillus flavus NCIM 902 at 1000 ug/disk after 72 hrs by disk diffusion method; type: functional; settings: NCIM 902, 72 h, read-out: DIZ; outline: as §4
MIC (Aspergillus flavus [1]) [µg/mL],MIC (Bacillus subtilis [15]) [µg/mL],MIC (Trichoderma viride [16]) [µg/mL],MIC (Aspergillus parasiticus [19]) [µg/mL],MIC (Rhodotorula mucilaginosa [24]) [µg/mL],SMILES,zone of inhibition at 1000 µg/disc (Klebsiella aerogenes [2]) [mm],zone of inhibition at 1000 µg/disc (Bacillus subtilis [3]) [mm],diameter of the inhibition zone (DIZ) (Proteus vulgaris [4]),zone of inhibition at 1000 µg/disc (Aliivibrio fischeri [5]) [mm],diameter of the inhibition zone (DIZ) (Penicillium chrysogenum),diameter of the inhibition zone (DIZ) (Pseudomonas aeruginosa [8]),zone of inhibition at 1000 µg/disc (Trichoderma viride [11]) [mm],zone of inhibition at 1000 µg/disc (Aspergillus parasiticus [12]) [mm],zone of inhibition at 1000 µg/disc (Rhodotorula mucilaginosa [13]) [mm],diameter of the inhibition zone (DIZ) (Staphylococcus),zone of inhibition at 500 µg/disc (Trichoderma viride [14]) [mm],diameter of the inhibition zone (DIZ) (Lipomyces lipofer),diameter of the inhibition zone (DIZ) (Pseudomonas aeruginosa [20]),diameter of the inhibition zone (DIZ) (Proteus vulgaris [23]),zone of inhibition at 500 µg/disc (Rhodotorula mucilaginosa [25]) [mm],further results
62.5,62.5,31.2,3.9,7.8,CC1(C)CC(=O)C2=C(C1)Nc1c(ccc3ccccc13)C2c1ccccc1O (centres undefined),10,9,inactive,8,inactive,inactive,12,16,14,inactive,10,inactive,inactive,inactive,10,"zone of inhibition at 500 µg/disc (Salmonella typhimurium; Salmonella enterica, NCIM 2501, 24 h, read-out: DIZ): 10 mm; diameter of the inhibition zone (DIZ) (Aspergillus fumigatus [6]): inactive; zone of inhibition at 1000 µg/disc (Bacillus cereus [7]; NCIM 2155, 24 h, read-out: DIZ): 10 mm; diameter of the inhibition zone (DIZ) (Aliivibrio fischeri [9]): inactive; diameter of the inhibition zone (DIZ) [10]: inactive; diameter of the inhibition zone (DIZ) (Escherichia coli [17]): inactive; diameter of the inhibition zone (DIZ) [18]: inactive; zone of inhibition at 500 µg/disc (Klebsiella aerogenes [21]; NCIM 2239, 24 h, read-out: DIZ): 7 mm; zone of inhibition at 500 µg/disc (Bacillus cereus [22]; NCIM 2155, 24 h, read-out: DIZ): 7 mm; MIC (Escherichia coli [26]): 125 µg/mL; diameter of the inhibition zone (DIZ) (Aspergillus fumigatus [27]): inactive; zone of inhibition at 1000 µg/disc (Aspergillus flavus [28]): 10 mm"
62.5,31.2,125,15.6,62.5,O=C1CCCC2=C1C(c1cccc(Cl)c1)c1ccc3ccccc3c1N2 (centres undefined),9,11,inactive,10,inactive,inactive,10,13,10,inactive,8,inactive,inactive,inactive,8,"diameter of the inhibition zone (DIZ) (Salmonella typhimurium; Salmonella enterica subsp. enterica serovar Typhimurium): inactive; zone of inhibition at 1000 µg/disc (Aspergillus fumigatus [6]; NCIM 902, 72 h, read-out: DIZ): 12 mm; diameter of the inhibition zone (DIZ) (Bacillus cereus [7]): inactive; zone of inhibition at 500 µg/disc (Aliivibrio fischeri [9]; NCIM 2154, 24 h, read-out: DIZ): 9 mm; zone of inhibition at 500 µg/disc ([10]; NCIM 2252, 24 h, read-out: DIZ): 7 mm; zone of inhibition at 500 µg/disc (Escherichia coli [17]; NCIM 2065, 24 h, read-out: DIZ): 7 mm; zone of inhibition at 1000 µg/disc ([18]; NCIM 2252, 24 h, read-out: DIZ): 9 mm; diameter of the inhibition zone (DIZ) (Klebsiella aerogenes [21]): inactive; diameter of the inhibition zone (DIZ) (Bacillus cereus [22]): inactive; MIC (Escherichia coli [26]): 62.5 µg/mL; zone of inhibition at 500 µg/disc (Aspergillus fumigatus [27]; NCIM 902, 72 h, read-out: DIZ): 8 mm; zone of inhibition at 1000 µg/disc (Aspergillus flavus [28]): 11 mm"

# From ChEMBL document CHEMBL1138564, “Microwave-induced synthesis and anti-microbial activities of 7,10,11,12-tetrahydrobenzo[c]acridin-8(9H)-one derivatives” (2009)
